Reference: ChEMBL document CHEMBL3085762, “Expeditious synthesis, enantiomeric resolution, and enantiomer functional characterization of (4-(4-bromophenyl)-3a,4,5,9b-tetrahydro-3H-cyclopenta[c]quinoline-8-sulfonamide (4BP-TQS): an allosteric agonist-positive allosteric modulator of α7 nicotinic acetylcholine receptors” (J Med Chem, 2013)
Calls of active or inactive are those of the source. The rule behind the calls is not given here.

Experiments:
Type in all cases: cell-based
[1] = molecular target: T1, Neuronal acetylcholine receptor subunit alpha-7 (Homo sapiens, UniProt P36544); experiment: Positive allosteric modulation of human alpha7 nAChR expressed in Xenopus oocytes assessed as potentiation of ACh-induced response at 10 uM preincubated for 5 mins measured over 20 mins by two-electrode voltage clamp method
In short: (§1)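 Xenopus oocytes expressing human α7 receive control 60 μM ACh, then 10 μM drug alone or with 10 μM of the other enantiomer. Pre-incubation is 30 s or 5 min, followed by ACh to assess potentiation. Responses are measured over a 120-second interval from the start of drug application. Potentiation is followed over 20 minutes. Two-electrode voltage clamp.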

[2] = molecular target: T1, Neuronal acetylcholine receptor subunit alpha-7; experiment: Positive allosteric modulation of human alpha7 nAChR expressed in Xenopus oocytes assessed as potentiation of ACh-induced response at 10 uM treated 4 mins prior to ACh addition by two-electrode voltage clamp method
[3] = molecular target: T1, Neuronal acetylcholine receptor subunit alpha-7; experiment: Positive allosteric modulation of human alpha7 nAChR expressed in Xenopus oocytes assessed as potentiation of ACh-induced response after 20 secs by two-electrode voltage clamp method
[4] = molecular target: T1, Neuronal acetylcholine receptor subunit alpha-7; experiment: Positive allosteric modulation of human alpha7 nAChR expressed in Xenopus oocytes assessed as potentiation of ACh-induced response at 30 uM measured over 5 mins by two-electrode voltage clamp method in presence of choline
In short: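 α7-expressing Xenopus oocytes get control 60 μM ACh applications, then 300 μM choline together with 30 μM drug (racemate or single enantiomer). Potentiation is measured by two-electrode voltage clamp and normalized to the initial ACh controls.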

[5] = molecular target: T1, Neuronal acetylcholine receptor subunit alpha-7; experiment: Allosteric agonist activity at human alpha7 nAChR expressed in Xenopus oocytes after 20 secs by two-electrode voltage clamp method
In short: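 Human α7 nAChR in Xenopus oocytes under two-electrode voltage clamp. Control applications of 60 μM ACh come first, then a standard 20-second drug application over a range of concentrations. Net-charge response is normalized to the mean of the two initial ACh controls. At least four oocytes per condition. EC50 is taken from the concentration-response curve.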

[6] = molecular target: T1, Neuronal acetylcholine receptor subunit alpha-7; experiment: Allosteric agonist activity at human alpha7 nAChR expressed in Xenopus oocytes at 10 uM preincubated for 5 mins by two-electrode voltage clamp method; in short: as §1
[7] = molecular target: T1, Neuronal acetylcholine receptor subunit alpha-7; experiment: Allosteric agonist activity at human alpha7 nAChR expressed in Xenopus oocytes at 10 uM measured over 120 secs by two-electrode voltage clamp method; in short: as §1
[8] = molecular target: T1, Neuronal acetylcholine receptor subunit alpha-7; experiment: Agonist activity at human alpha7 nAChR expressed in Xenopus oocytes at 60 uM after 5 mins by two-electrode voltage clamp method relative to ACh
[9] = molecular target: T1, Neuronal acetylcholine receptor subunit alpha-7; experiment: Potency index, ratio of ACh EC50 to compound EC50 for human alpha7 nAChR expressed in Xenopus oocytes
[10] = molecular target: T1, Neuronal acetylcholine receptor subunit alpha-7; experiment: Positive allosteric modulation of human alpha7 nAChR expressed in Xenopus oocytes assessed as potentiation of ACh-induced response at 10 uM measured over 120 secs by two-electrode voltage clamp method

T1 sequence (P36544 whole entry): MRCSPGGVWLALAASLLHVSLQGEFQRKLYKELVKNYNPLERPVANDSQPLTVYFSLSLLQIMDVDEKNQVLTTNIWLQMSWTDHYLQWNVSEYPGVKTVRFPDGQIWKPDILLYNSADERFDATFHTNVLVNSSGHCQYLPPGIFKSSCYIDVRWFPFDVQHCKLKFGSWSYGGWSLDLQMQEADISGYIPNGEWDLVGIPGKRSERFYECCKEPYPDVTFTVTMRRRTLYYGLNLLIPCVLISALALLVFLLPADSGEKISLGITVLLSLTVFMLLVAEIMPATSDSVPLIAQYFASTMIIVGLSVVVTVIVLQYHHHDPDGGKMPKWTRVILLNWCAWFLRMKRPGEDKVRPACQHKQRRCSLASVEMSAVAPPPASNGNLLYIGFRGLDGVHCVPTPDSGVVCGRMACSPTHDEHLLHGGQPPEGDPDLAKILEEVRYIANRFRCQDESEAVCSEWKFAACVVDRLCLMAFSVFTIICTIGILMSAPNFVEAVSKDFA

**Q.** What does the source list for `NS(=O)(=O)c1ccc2c(c1)[C@H]1C=CC[C@H]1[C@@H](c1ccc(Br)cc1)N2`?
**A.** Activity [1]: Active; Activity [2]: Active; Activity [3]: Dose-dependent effect; Activity [4]: Active; EC50 [5]: 28 µM; Activity [6]: Active; Activity [7]: Active

**Q.** For `NS(=O)(=O)c1ccc2c(c1)[C@H]1C=CC[C@H]1C(c1ccc(Br)cc1)N2` (mixture of isomers), which fold change (FC) [8] is on record?
**A.** 45

**Q.** What about the Ratio EC50 [9] of the same compound?
**A.** 8

**Q.** What about the Activity [4] of the same compound?
**A.** Active

**Q.** For `NS(=O)(=O)c1ccc2c(c1)[C@@H]1C=CC[C@@H]1[C@H](c1ccc(Br)cc1)N2`, which Activity [10] is on record?
**A.** inactive

**Q.** What about the Activity [7] of the same compound?
**A.** inactive
